Activity calls are given as the source filed them. The rule behind the calls is not given here.
What was measured:
[1] = Inhibition of Escherichia coli HisG
[2] = tested on: Mycolicibacterium smegmatis; experiment: Antimycobacterial activity against Mycobacterium smegmatis ATCC 700084 at 12 ug/mL; format: functional, organism-based
Procedure, shortened: (§1)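 M. smegmatis ATCC 700084 pre-grown 2 days in 7H9 with 0.2% glucose and 0.05% Tween80, then plated on 7H10 agar (0.2% glycerol) containing compound at 1, 3, 6, 12 or 25 μg/ml. Plates were incubated 4 days at 37 °C and growth was judged by inspection. Controls were no-compound and DMSO plates, plus kanamycin 25 μg/ml.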

[3] = tested on: Mycolicibacterium smegmatis; experiment: Antimycobacterial activity against Mycobacterium smegmatis ATCC 700084 at 25 ug/mL; format: functional; procedure, shortened: as §1
[4] = molecular target: T1, ATP phosphoribosyltransferase (Mycobacterium tuberculosis, UniProt P9WMN1); experiment: Inhibition of Mycobacterium tuberculosis HisG assessed as phosphoribosyl ATP production by spectrophotometry
T1 sequence (P9WMN1 whole entry): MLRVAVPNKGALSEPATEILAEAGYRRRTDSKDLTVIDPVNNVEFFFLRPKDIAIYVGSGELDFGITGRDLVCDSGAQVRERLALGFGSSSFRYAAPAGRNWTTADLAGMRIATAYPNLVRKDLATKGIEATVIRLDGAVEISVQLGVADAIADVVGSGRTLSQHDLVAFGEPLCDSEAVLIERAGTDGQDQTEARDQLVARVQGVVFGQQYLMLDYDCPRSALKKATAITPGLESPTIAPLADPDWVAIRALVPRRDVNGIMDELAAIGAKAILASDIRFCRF

[5] = molecular target: T2, ATP phosphoribosyltransferase (Mycobacterium tuberculosis) (UniProt P9WMN1); experiment: Inhibition of Mycobacterium tuberculosis HisG assessed as phosphoribosyl ATP production at 10 uM by spectrophotometry
T2 sequence (whole entry): T1 sequence (P9WMN1 whole entry)

[6] = molecular target: T2, ATP phosphoribosyltransferase (Mycobacterium tuberculosis); experiment: Inhibition of Mycobacterium tuberculosis HisG assessed as phosphoribosyl ATP production at 1 uM by spectrophotometry

Compound: Oc1c(Cl)c(Cl)c(Cl)c(Cl)c1Cl [PENTACHLOROPHENOL]
- Ki [1]: 50 µM

Compound: O=[N+]([O-])c1ccc(Nc2cc(Nc3cccc(O)c3)c3nonc3c2[N+](=O)[O-])c(O)c1
- Activity [2]: Active
- inhibition at 25 µg/mL [3]: 100%
- IC50 [4]: 11.9 µM
- inhibition [5]: 46%

Compound: Nc1nc(SCc2ccccc2)c(N)c(SCc2ccccc2)n1
- inhibition [5]: 48%

Compound: O=C(CC(NC(=O)c1ccccc1)c1ccccc1)Nc1nc2ccc([N+](=O)[O-])cc2s1 (configuration not stated)
- inhibition [6]: 35%
- IC50 [4]: 6 µM
- Ki [4]: 2 µM
- inhibition [5]: 71%

Compound: CCOC(=O)C(=O)Nc1nc2ccc([N+](=O)[O-])cc2s1
- IC50 [4]: 13.9 µM
- inhibition [5]: 39%

Compound: Cc1cc(/N=N/c2ccc(S(=O)(=O)O)cc2)c(N)c(/N=N/c2ccc(S(=O)(=O)O)cc2)c1N
- inhibition [5]: 45%

Compound: O=C(CSc1nnc(-c2ccccc2)c(-c2ccccc2)n1)Cc1nccs1
- inhibition [6]: 40%
- IC50 [4]: 4 µM
- Ki [4]: 2 µM
- inhibition [5]: 76%

Compound: COc1cc(C2C(C(=O)c3ccc(Cl)cc3)=C(O)C(=O)N2Cc2cccnc2)cc(OC)c1OC (configuration not stated)
- inhibition [5]: 20%

Compound: COc1ccc(COC(=O)C2=C(C)NC3=C(C(=O)CC(c4cccs4)C3)C2c2cccs2)cc1 (configuration not stated)
- IC50 [4]: 10 µM
- inhibition [5]: 50%

Compound: O=[N+]([O-])c1ccc(O)c([N+](=O)[O-])c1 [2,4-DINITROPHENOL]
- Ki [1]: 50 µM

Compound: CN(CC(=O)O)c1nc2cc([N+](=O)[O-])ccc2s1
- inhibition [5]: 15%

Compound: O=[N+]([O-])c1ccc2c(/N=N/c3ccc4ccccc4c3O)c(O)cc(S(=O)(=O)O)c2c1
- IC50 [4]: 10 µM
- inhibition [5]: 50%

Compound: O=c1oc2ccccc2c(O)c1Cc1c(O)c2ccccc2oc1=O [DICUMAROL]
- Ki [1]: 50 µM

Compound: O=C(NNC(=O)c1cc([N+](=O)[O-])cc([N+](=O)[O-])c1Br)Nc1ccccc1
- IC50 [4]: 5.5 µM
- inhibition [5]: 71%

Reference: ChEMBL document CHEMBL1140096, “Discovery of novel nitrobenzothiazole inhibitors for Mycobacterium tuberculosis ATP phosphoribosyl transferase (HisG) through virtual screening” (J Med Chem, 2008)
